These results are taken from the RNAGym collection of RNA variant scans (doi:10.1126/science.aae0568).

First the molecules themselves.
B1: tRNA (parent)
chain: GUUCCGUUGGCGUAAUGGUAACGCGUCUCCCUCCUAAGGAGAAGACUGCGGGUUCGAGUCCCGUACGGAACG

This sample holds only a part of the variants without activity.

Variants of B1 are the subject of this data set. In words: yeast fitness relative to wild type (ratio to wild type); higher = fitter; tRNA-Arg(CCU), competitive growth, 37 C, YPD. An outline of the steps: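 The tRNA-Arg(CCU) gene variants were made by chemical synthesis with a 3% per-site mutation rate at 69 sites and inserted at the native genomic locus of Saccharomyces cerevisiae. After pooling, the strains were competed in YPD at 37°C for 24 hours in six parallel replicates. Gene amplicons from the start population and each end population were read by 100-nucleotide paired-end sequencing, and Darwinian fitness relative to wild type was taken from genotype frequency changes. Genotypes needed ≥ 100 starting reads, and estimates < 0.5 were set to 0.5.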
As for G38C U54G C60A, the yeast fitness was 0.589.

Regarding G38C G58C A69U, the yeast fitness stood at 0.714.

For G39A U47A A57G, the yeast fitness is no more than 0.5.

Turning to G39A A70C, the yeast fitness is 1.04.

G39C C60G A70U: the yeast fitness was found to be 0.524.

Consider G39C A43U G58C, for which the yeast fitness is 0.57.

Take G38C A45G U59A: the yeast fitness is no more than 0.5.

With G38A C60G, the yeast fitness stood at 0.623.

On to G38A C60A, for which the yeast fitness was determined as 0.646.

As to G38C A42G U64G, the yeast fitness is 0.781.

Take G38C C61A: the yeast fitness is 0.608.

Regarding G38C A45G A70C, the yeast fitness worked out at 0.548.

Take G38C C62A: the yeast fitness came to 0.624.

Regarding G38C C62G, the yeast fitness worked out at 0.63.

For the variant A40C C46U G52C, the yeast fitness was no more than 0.5.

With G39A A43U U53A A57U A65U, the yeast fitness is no more than 0.5.

As for G38C A42G, the yeast fitness came to 0.655.

For the variant G38C A42C, the yeast fitness amounted to 0.595.

As to G39A G51C U59C, the yeast fitness is no more than 0.5.

Regarding G39A G68C A70G, the yeast fitness was no more than 0.5.

As for G38A G48A A65G, the yeast fitness came to 0.559.

On to G39A C49G, for which the yeast fitness was 0.66.

For the variant G39A C49A, the yeast fitness is 0.598.

Regarding G39U G52A, the yeast fitness stood at 0.779.

Regarding G39C G67A A70G, the yeast fitness came out at 0.648.

As for G39C G50A U64A, the yeast fitness is no more than 0.5.

For G38A C55A, the yeast fitness amounted to 0.71.

Take G39C C46U C62U C66G: the yeast fitness was no more than 0.5.

As for G39C G48C G52C, the yeast fitness is no more than 0.5.

Consider G38A C62U, for which the yeast fitness was found to be 0.961.

For the variant A40C A65C, the yeast fitness was 0.825.

On to A40C A65G, for which the yeast fitness stood at 0.924.

Consider A40C A65U, for which the yeast fitness was 0.817.

Take G38A C61U: the yeast fitness is 0.931.

Take A40C A45C A70U: the yeast fitness is no more than 0.5.

Consider G38C U47C, for which the yeast fitness was determined as 0.757.

With G38C U47G, the yeast fitness worked out at 0.538.

On to G38C G48A G56C, for which the yeast fitness was found to be 0.7.

A40C A42G A43G C49A G52A: the yeast fitness is no more than 0.5.

With G39C A42C, the yeast fitness is 0.687.

Take G39C U64C: the yeast fitness turned out to be 0.959.

Take G39C C46A C62G: the yeast fitness is no more than 0.5.

On to A40C C55G, for which the yeast fitness is 0.527.

For the variant G38C G41C C55U, the yeast fitness is no more than 0.5.

On to G39A A69U, for which the yeast fitness stood at 1.03.

G39A A69C: the yeast fitness turned out to be 0.818.

Consider G39U C49A G58C, for which the yeast fitness amounted to 0.646.

Take G39C A43G: the yeast fitness was 0.684.

As to G39C A43U, the yeast fitness was determined as 0.934.

Consider G38A G39A, for which the yeast fitness was determined as 0.637.

In the case of A37U U54G, the yeast fitness was no more than 0.5.

With G39A U53A G68C, the yeast fitness was no more than 0.5.

Consider G39C A43C A57C, for which the yeast fitness is 0.628.

On to G38C G67A A69U, for which the yeast fitness stood at 0.537.

With A40C A43U C60U, the yeast fitness came out at 0.588.

As to G39C C55G, the yeast fitness is no more than 0.5.

G38C G58A: the yeast fitness amounted to 0.756.

With G38C G58C, the yeast fitness was found to be 0.937.

In the case of G39A A42C C61U, the yeast fitness was 0.542.

In the case of G38C G63A, the yeast fitness turned out to be 0.674.

Regarding G39A G44C, the yeast fitness worked out at 0.816.

Take G38C G50A: the yeast fitness worked out at 0.734.

On to G39A C61A, for which the yeast fitness worked out at 0.789.

Regarding G39A C61U, the yeast fitness worked out at 0.866.

For G38C A42G C62U, the yeast fitness is no more than 0.5.

G39C G44C: the yeast fitness was 0.749.

Regarding A40C A57U C60G C66G, the yeast fitness was no more than 0.5.

With G39A G63C, the yeast fitness came out at 0.728.

Regarding G38C G50A A70G, the yeast fitness turned out to be 0.527.

Turning to A40C C49A G51C U59A, the yeast fitness was no more than 0.5.

Regarding G38C A45U C66U, the yeast fitness is no more than 0.5.

In the case of G38A A40U G50C C60G A65U, the yeast fitness was no more than 0.5.

As to G38A G48A G50A, the yeast fitness was no more than 0.5.

G38C C61A G67A: the yeast fitness is no more than 0.5.

For A40C A42C G56A G67A, the yeast fitness was no more than 0.5.

G38C G41C G50U A65G: the yeast fitness is no more than 0.5.

On to G38A U47C C66U, for which the yeast fitness is 0.555.

Consider G39A G56A, for which the yeast fitness was 0.914.

In the case of G39A G56C, the yeast fitness came out at 0.603.

With G38C A70U, the yeast fitness was 0.628.

For G39A G41C C46A G68A, the yeast fitness was 0.55.

As for G38C A40U G51A C60U, the yeast fitness came to 0.725.

For G39C G67C, the yeast fitness was determined as 0.742.

As to A40C C46A C61G A69G, the yeast fitness is no more than 0.5.

Turning to A37U U59A, the yeast fitness turned out to be 0.706.

As to G39C C62U G63C, the yeast fitness was no more than 0.5.

Regarding G38C A40U G51A C60U G68A, the yeast fitness was no more than 0.5.

Consider G38A G63A, for which the yeast fitness turned out to be 0.897.

Take G39C A57C: the yeast fitness was no more than 0.5.

G39C G50A: the yeast fitness came out at 0.752.

With G39C G50C, the yeast fitness turned out to be 0.575.

G39A A43U A57G: the yeast fitness was found to be 0.562.

With G39C A43G G44C A45U C49G, the yeast fitness came out at 0.563.

As for G38C G41C C61U A70G, the yeast fitness is no more than 0.5.

As to G38C C46A U59C, the yeast fitness is no more than 0.5.

Consider G39A C61A A69U, for which the yeast fitness is no more than 0.5.

As for G38A A42C A45U G52A, the yeast fitness was no more than 0.5.

In the case of G39C G44C A65C, the yeast fitness was no more than 0.5.

On to G38A A57G, for which the yeast fitness amounted to 0.854.

Consider G38C G39C G56C G68A, for which the yeast fitness was no more than 0.5.

For A40C A45G U59A, the yeast fitness came to 0.573.

Consider G38A G44C, for which the yeast fitness was determined as 0.712.

For G38A A43G A57C, the yeast fitness was no more than 0.5.

Take G38C G56A G58A A65C: the yeast fitness is no more than 0.5.

On to G38A G67U, for which the yeast fitness turned out to be 0.803.

G38A G67C: the yeast fitness is 0.776.

With G39C A65G A70U, the yeast fitness was no more than 0.5.

Take G38C C49G G50C C61U: the yeast fitness was determined as 0.555.

As for G38A C46G G56C, the yeast fitness was no more than 0.5.

For G38C G39C U54G, the yeast fitness stood at 0.545.

In the case of A40C C49U, the yeast fitness turned out to be 0.892.

With G38A A40U G50C C60G, the yeast fitness is no more than 0.5.

In the case of G39A U54A, the yeast fitness was 0.61.

Regarding G38A C60U G67C, the yeast fitness is no more than 0.5.

Consider G38A U47C G56A, for which the yeast fitness came to 0.673.

Regarding G38C C49U, the yeast fitness was 0.67.

In the case of G39C U54G A65G, the yeast fitness is no more than 0.5.

For the variant G38A U47C C62U, the yeast fitness came out at 0.539.

With G39A A43U C46U, the yeast fitness stood at 0.574.

For G39A A57U G67C, the yeast fitness stood at 0.555.

With G38A A43G A69C, the yeast fitness was no more than 0.5.

For G39C G50A U59C, the yeast fitness is no more than 0.5.

Turning to G39C G44C C46U, the yeast fitness turned out to be 0.588.

On to G38A A42C, for which the yeast fitness stood at 0.734.

As for G38A A42U, the yeast fitness came to 0.661.

Regarding G39A U59C, the yeast fitness stood at 0.956.

Regarding G39C G44C G52C G56A, the yeast fitness was no more than 0.5.

Turning to G39A A65G, the yeast fitness was determined as 0.985.

For G39A A65C, the yeast fitness amounted to 0.837.

Consider G39A C49G A69U, for which the yeast fitness was no more than 0.5.

Consider G38C C60A, for which the yeast fitness was no more than 0.5.

Turning to G38A U47G, the yeast fitness came out at 0.574.

On to G39C C49U, for which the yeast fitness was 0.827.

With G39C C49G, the yeast fitness came to 0.59.

Consider A40C C46G G51C A57C A65U A70C, for which the yeast fitness was 0.555.

For the variant A40C A65U C66A, the yeast fitness came to 0.562.

With G38C G50A U53G G68A, the yeast fitness was 0.597.

Regarding G38C G67C, the yeast fitness came to 0.748.

Consider G39A C55U G68C A69G, for which the yeast fitness is no more than 0.5.

Regarding G38C C66U, the yeast fitness was determined as 0.664.

Consider G38C C66A, for which the yeast fitness was 0.561.

For the variant G38C C62U A69U, the yeast fitness came out at 0.603.

In the case of A40C A42G, the yeast fitness was found to be 0.886.

As for G38C G67U A70U, the yeast fitness was no more than 0.5.

With G39A C55A G56A G67C, the yeast fitness was no more than 0.5.

Take G39C A65G: the yeast fitness was found to be 0.754.

As for G38C U47C A65U, the yeast fitness was no more than 0.5.

In the case of G39C A42C A45C, the yeast fitness is 0.538.

Regarding G39C G44C G50A, the yeast fitness came to 0.566.

For the variant G38C C46G C55G C61G, the yeast fitness is no more than 0.5.

As to A40C C46U, the yeast fitness stood at 0.875.

As for A40C C46A, the yeast fitness was found to be 0.994.

As for G38A A45C A69U, the yeast fitness worked out at 0.684.

Regarding G39A A69G A70G, the yeast fitness amounted to 0.946.

For G38A G52C C62U, the yeast fitness turned out to be 0.595.

On to G39C A42G G63A, for which the yeast fitness was no more than 0.5.

On to A40C A43U C61A, for which the yeast fitness came out at 0.611.

G38C U54A A65G: the yeast fitness is no more than 0.5.

For G38A C49U, the yeast fitness turned out to be 1.03.

On to G38C A40U G67A, for which the yeast fitness is no more than 0.5.

In the case of A40C A69U, the yeast fitness is 0.843.

For A40C A69C, the yeast fitness came out at 0.765.

Turning to A40C A57G, the yeast fitness was determined as 0.813.

Turning to G38C C49G U54G, the yeast fitness was found to be 0.621.

As for G38A G48A C49G A70U, the yeast fitness is no more than 0.5.

With A40C A45G, the yeast fitness is 1.

As to A40C A45U, the yeast fitness amounted to 0.98.
